Results on 6 compounds are retold here after BindingDB's records for doi:10.1016/j.ejmech.2015.10.033 (Kyungpook National University, 2015).

This experiment addresses T1, Polyphenol oxidase 2 (Agaricus bisporus, UniProt O42713).
T1 sequence (O42713 whole entry): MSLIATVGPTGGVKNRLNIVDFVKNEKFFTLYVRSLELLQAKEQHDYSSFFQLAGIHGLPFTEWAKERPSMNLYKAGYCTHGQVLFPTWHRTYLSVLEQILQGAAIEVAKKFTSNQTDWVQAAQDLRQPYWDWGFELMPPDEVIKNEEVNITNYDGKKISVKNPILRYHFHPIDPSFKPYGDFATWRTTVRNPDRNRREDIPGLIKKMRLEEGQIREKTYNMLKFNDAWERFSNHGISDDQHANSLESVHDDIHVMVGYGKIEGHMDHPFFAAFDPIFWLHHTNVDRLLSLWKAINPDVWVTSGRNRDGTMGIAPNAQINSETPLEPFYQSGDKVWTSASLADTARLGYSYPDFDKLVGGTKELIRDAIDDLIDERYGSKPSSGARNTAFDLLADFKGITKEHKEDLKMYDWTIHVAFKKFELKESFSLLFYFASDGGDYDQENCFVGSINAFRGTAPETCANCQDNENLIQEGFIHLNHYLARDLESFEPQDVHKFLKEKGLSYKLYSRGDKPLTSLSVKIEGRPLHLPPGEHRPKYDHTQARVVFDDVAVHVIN
Kind of experiment: Non-competitive inhibition of mushroom tyrosinase using L-tyrosine as substrate by Lineweaver-Burk plots analysis. In a few lines:
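Absorbance at 475 nm read at 30 °C in PBS with 5% DMSO. Global nonlinear Michaelis–Menten fitting over four inhibition models gave Vmax, Km, Kic and Kiu, with the model chosen by minimal χ2.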
Take `NC(=S)c1cccnc1` [thionicotinamide]: the affinity corresponds to a Ki of 4300 nM.
Regarding `NC(=S)c1ccccn1`, the Ki (commonly the dissociation constant of the complex between target and ligand, obtained from inhibition or displacement) came to 2700 nM.
Compound `NC(=S)c1ccccc1` gave an inhibition constant (Ki) of 700 nM.
With `CCc1cc(C(N)=S)ccn1` [CHEBI:4885], the Ki is 1900 nM.
Under `NC(=S)c1ccncc1` stands 22300 nM.
Regarding `CCCc1cc(C(N)=S)ccn1` [Ektebin], affinity was put at a Ki of 2400 nM.
